Reference: ChEMBL document CHEMBL1136468, “B-ring unsaturated estrogens: biological evaluation of 17alpha-Dihydroequilein and novel B-Nor-6-thiaequilenins as tissue selective estrogens” (Bioorg Med Chem Lett, 2003)

Columns and labels:
Estrogen receptor beta = Estrogen receptor beta (Homo sapiens, UniProt Q92731); test: Binding affinity against human estrogen receptor beta
Outline: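 Competitive binding to human ERβ, reported as Ki (nM). Compounds generally run in duplicate; minimum significant ratio for the binding assay is 2-fold.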

Estrogen receptor = molecular target: T1, Estrogen receptor (Homo sapiens, UniProt P03372); test: Binding affinity against human estrogen receptor alpha
T1 sequence (P03372 whole entry): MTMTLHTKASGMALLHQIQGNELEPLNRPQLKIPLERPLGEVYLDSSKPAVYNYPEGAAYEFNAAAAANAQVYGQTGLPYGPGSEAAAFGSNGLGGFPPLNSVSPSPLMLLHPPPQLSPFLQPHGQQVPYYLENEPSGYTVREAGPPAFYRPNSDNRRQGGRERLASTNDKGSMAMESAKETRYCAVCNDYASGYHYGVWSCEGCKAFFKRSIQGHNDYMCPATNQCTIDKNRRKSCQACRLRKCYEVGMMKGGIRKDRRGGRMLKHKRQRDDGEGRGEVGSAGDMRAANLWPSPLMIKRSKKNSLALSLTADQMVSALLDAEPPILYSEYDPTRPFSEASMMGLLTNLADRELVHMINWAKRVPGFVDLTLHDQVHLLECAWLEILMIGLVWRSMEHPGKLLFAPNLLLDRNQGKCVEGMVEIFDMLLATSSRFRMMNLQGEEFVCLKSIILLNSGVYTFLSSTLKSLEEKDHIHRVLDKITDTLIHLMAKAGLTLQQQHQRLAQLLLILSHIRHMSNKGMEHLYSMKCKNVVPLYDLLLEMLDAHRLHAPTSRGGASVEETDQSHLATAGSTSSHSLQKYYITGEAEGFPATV

Rattus norvegicus [1] = test: (§1) Percent decrease in serum cholesterol in ovariectomized (OVX) rats at 0.10 mg/kg dose; format: functional; settings: dose 0.1 mg/kg
Outline: (§2)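 Six-month-old ovariectomized rats were dosed orally for 5 weeks, and total serum cholesterol was measured against OVX controls. Groups were compared by one-way ANOVA with p < 0.05.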

Rattus norvegicus [2] = test: as §1; design: scale not given: the % may be the effect or the level left; settings: dose 0.1 mg/kg
Rattus norvegicus [3] = test: Bone density at proximal metaphysis of excised femur in ovariectomized (OVX) rats at 10.00 mg/kg dose; format: functional
Outline: (§3)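 Six-month-old ovariectomized rats were dosed orally for 5 weeks. Bone density was measured at the proximal metaphysis of the excised femur. Percent protection was calculated for each animal as (BMD test − BMD OVX)/(BMD sham − BMD OVX) × 100. Statistics used one-way ANOVA with p < 0.05.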

Rattus norvegicus [4] = test: Bone density at proximal metaphysis of excised femur in ovariectomized (OVX) rats at 0.01 mg/kg dose; format: functional; outline: as §3
Rattus norvegicus [5] = test: (§4) Percent decrease in serum cholesterol in ovariectomized (OVX) rats at 10 mg/kg dose; format: functional; design: scale not given: the % may be the effect or the level left; outline: as §2
Rattus norvegicus [6] = species on record: Rattus norvegicus; test: Effective dose in rat; format: functional
Rattus norvegicus [7] = test: Bone density at proximal metaphysis of excised femur in ovariectomized (OVX) rats at 1.00 mg/kg dose; format: functional; outline: as §3
Rattus norvegicus [8] = test: as §4; format: functional; outline: as §2
Rattus norvegicus [9] = test: Bone density at proximal metaphysis of excised femur in ovariectomized (OVX) rats at 0.1 mg/kg dose; format: functional; outline: as §3

Sequence of Estrogen receptor beta (Q92731 whole entry): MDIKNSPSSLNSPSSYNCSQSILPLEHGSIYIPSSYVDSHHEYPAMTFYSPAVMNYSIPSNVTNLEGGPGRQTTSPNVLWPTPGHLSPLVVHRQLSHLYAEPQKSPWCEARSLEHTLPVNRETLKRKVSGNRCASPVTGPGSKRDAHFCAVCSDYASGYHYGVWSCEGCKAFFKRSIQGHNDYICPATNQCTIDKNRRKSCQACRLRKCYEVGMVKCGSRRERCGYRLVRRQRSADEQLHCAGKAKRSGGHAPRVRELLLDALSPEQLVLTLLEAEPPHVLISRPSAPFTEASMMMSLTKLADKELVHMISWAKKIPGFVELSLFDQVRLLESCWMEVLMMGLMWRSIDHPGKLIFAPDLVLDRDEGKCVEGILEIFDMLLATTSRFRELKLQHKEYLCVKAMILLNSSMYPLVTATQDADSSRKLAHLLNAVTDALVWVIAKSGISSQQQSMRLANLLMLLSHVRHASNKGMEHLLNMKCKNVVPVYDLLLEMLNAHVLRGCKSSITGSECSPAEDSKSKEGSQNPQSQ

SMILES | Ki (Estrogen receptor beta) | Ki (Estrogen receptor) | further results
C[C@@]12CCc3c(sc4cc(O)ccc34)[C@H]1CC[C@H]2O | 17 nM | 13 nM | –
C[C@]12CCc3c(sc4cc(O)ccc34)[C@@H]1CC[C@H]2O | 73 nM | 23 nM | –
C[C@@]12CCc3c(sc4cc(O)ccc34)[C@@H]1CC[C@H]2O | 120 nM | 24 nM | –
C[C@]12CCc3c(sc4cc(O)ccc34)[C@@H]1CC[C@@H]2O | 11 nM | 4 nM | –
C#C[C@]1(O)CC[C@H]2[C@@H]3CCc4cc(O)ccc4[C@H]3CC[C@@]21C [ETHINYL ESTRADIOL] | – | – | Decrease (Rattus norvegicus [1]): 83.3%; Activity (Rattus norvegicus [2]): 83.3%
C[C@]12CCc3c(ccc4cc(O)ccc34)[C@@H]1CC[C@H]2O | 24 nM | – | Protection (Rattus norvegicus [3]): 119%; Protection (Rattus norvegicus [4]): 6.1%; Activity (Rattus norvegicus [5]): 93.8%; ED50 (Rattus norvegicus [6]): < 0.1 mg/kg; Decrease (Rattus norvegicus [1]): 66.3%; Protection (Rattus norvegicus [7]): 59.5%; Decrease (Rattus norvegicus [8]): 93.8%; Protection (Rattus norvegicus [9]): 26.5%
C[C@]12CCc3c(sc4cc(O)ccc34)[C@H]1CC[C@@H]2O | 47 nM | 10 nM | –
